The results in this text go back to PubChem BioAssay AID439 (The Scripps Research Institute Molecular Screening Center, 2006).

This assay concerns the target Sphingosine 1-phosphate receptor 3 (Homo sapiens) (UniProt Q99500). The assay can be described thus: S1P3 receptor activation, EC50 – cell-based, NFAT-BLA reporter, dose response (AID 439). To be noted: S1P3 NFAT-beta-lactamase reporter cells, FRET ratio. The essentials:
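Material: CHO cells with human S1P3 and NFAT-BLA reporter; Times: 4 h compound exposure at 37 °C; Technique: BLA FRET emission ratio, 460 and 535 nm; Replication: triplicate; Dosing: 10-point threefold dilution series, from 10 mM DMSO stocks.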

Active and inactive are the calls of the source.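 Rule for the calls: active = compounds with EC50 at or below 10 micromolar; inactive = EC50 above 10 micromolar.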

Chain of Sphingosine 1-phosphate receptor 3 (Homo sapiens) (Q99500 whole entry, looked up): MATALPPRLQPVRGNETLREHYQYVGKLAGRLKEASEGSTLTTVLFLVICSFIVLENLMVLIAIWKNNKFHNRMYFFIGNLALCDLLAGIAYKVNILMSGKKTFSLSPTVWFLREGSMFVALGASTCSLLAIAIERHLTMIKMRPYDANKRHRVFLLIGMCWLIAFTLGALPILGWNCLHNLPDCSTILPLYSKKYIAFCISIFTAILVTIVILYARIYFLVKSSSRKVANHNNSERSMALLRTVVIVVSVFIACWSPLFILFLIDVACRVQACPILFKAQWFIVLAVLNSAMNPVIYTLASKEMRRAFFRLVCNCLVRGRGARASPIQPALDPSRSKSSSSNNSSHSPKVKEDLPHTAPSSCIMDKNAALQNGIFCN

For the molecule `CCOC(=O)C1=C(N)OC2=C(C(=O)CCC2)C1c1ccccc1OCC` (stereo unspecified), the EC50 result was “inactive”.
